Data published in ChEMBL document CHEMBL1811834, “Synthesis and antimalarial activity of new heterocyclic hybrids based on chloroquine and thiazolidinone scaffolds” (Bioorg Med Chem, 2011).

Tests used:
HepG2 [1] = experiment: Cytotoxicity against human HepG2 cells at 23 uM after 24 hrs by MTT assay; format: cell-based; settings: hepg2, 24 h
J774 [2] = experiment: Cytotoxicity against mouse macrophage J774 cells at 23 uM after 24 hrs by MTT assay; format: cell-based; settings: j774, 24 h
[3] = Inhibition of beta-hematine formation after 18 to 24 hrs by ferriprotoporphyrin 9 biomineralization inhibition test; format: functional
Summary of the method: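 Haemin chloride (0.5 mg/mL, freshly dissolved in DMSO) was mixed with 10 mg/mL compound solution or solvent in 0.5 M sodium acetate pH 4.4 and incubated 18–24 h at 37 °C. IC₅₀ is the mean of two experiments in triplicate.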

Plasmodium falciparum [4] = experiment: Antimalarial activity against erythrocytic stage chloroquine-sensitive Plasmodium falciparum 3D7 after 48 hrs by fluorescence spectrophotometer; format: functional, organism-based; settings: 3D7, 48 h
Plasmodium falciparum [5] = experiment: Antimalarial activity against erythrocytic stage multidrug-resistant Plasmodium falciparum Dd2 after 48 hrs by fluorescence spectrophotometer; format: functional, organism-based; settings: Dd2, 48 h
J774 [6] = experiment: Cytotoxicity against mouse macrophage J774 cells at 37 uM after 24 hrs by MTT assay; format: cell-based; settings: j774, 24 h
Summary of the method: (§1)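 5 × 10⁴ cells/well were exposed to compound for 24 h. Medium was then removed and MTT (0.4 mg/mL in PBS) added for 1 h. Crystals were dissolved in DMSO and read at 595 nm. % toxicity = (OD control − OD compound)/OD control × 100.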

HepG2 [7] = experiment: Cytotoxicity against human HepG2 cells at 37 uM after 24 hrs by MTT assay; format: cell-based; settings: hepg2, 24 h; summary of the method: as §1
Plasmodium berghei = experiment: Antimalarial activity against Plasmodium berghei str. ANKA infected in NMRI mouse at 10 mg/kg/day, ip for three days measured on day 4 by Giemsa staining; format: functional; settings: route intraperitoneal
Summary of the method: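 NMRI male mice (20 ± 2 g, groups of five) inoculated on day 0 with 2 × 10⁷ RBCs infected with P. berghei ANKA erythrocytic stages. Two hours later, i.p. dosing at 10 mg/kg/day in DMSO, continued days 1–3.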

J774 [8] = experiment: Cytotoxicity against mouse macrophage J774 cells at 19 uM after 24 hrs by MTT assay; format: cell-based; settings: j774, 24 h; summary of the method: as §1
HepG2 [9] = experiment: Cytotoxicity against human HepG2 cells at 19 uM after 24 hrs by MTT assay; format: cell-based; settings: hepg2, 24 h; summary of the method: as §1

Row | Structure (SMILES) | Activity (HepG2 [1]) | Activity (J774 [2]) | IC50 [3] | IC50 (Plasmodium falciparum [4]) | IC50 (Plasmodium falciparum [5]) | Activity (J774 [6]) | Activity (HepG2 [7]) | inhibition in vivo at 10 mg/kg/day (Plasmodium berghei) | Activity (J774 [8]) | Activity (HepG2 [9])
1 | O=C1CSC(c2ccc3c(c2)OCO3)N1CCNc1ccnc2cc(Cl)ccc12 (stereo not given) | 25.53% | 47.93% | 58400 nM | 510 nM | 750 nM | – | – | – | – | –
2 | Clc1ccc2c(NCc3ccccc3)ccnc2c1 | – | – | 46500 nM | 300 nM | 330 nM | 0% | 46.58% | 25% | – | –
3 | CCN(CC)CCCC(C)Nc1ccnc2cc(Cl)ccc12 (stereo not given) [CHLOROQUINE] | – | – | 22300 nM | – | – | – | – | 100% | 0% | 0%
